What is called IC50 is the concentration at which inhibition is half-maximal.

Here are results for twelve compounds from ChEMBL document CHEMBL4052644, “Synthesis of novel benzylidene analogues of betulinic acid as potent cytotoxic agents” (Eur J Med Chem, 2017).

Assay [1] deals with PC-3. Put plainly: Growth inhibition of human PC3 cells at 10 uM after 48 hrs by SRB assay relative to control. The class given is functional. The following applies: PC-3, 48 h, read-out: GI. The essentials: (§1)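 Primary SRB screen of every compound at a single concentration of 10 µM. Growth inhibition is expressed relative to control.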
Assay [2] relates to MIA PaCa-2. Put plainly: Growth inhibition of human MIAPaCa2 at 10 uM after 48 hrs by SRB assay relative to control. Type of assay: functional. The following applies: MIA PaCa-2, 48 h, read-out: GI. The essentials: as §1
Background: Sulforhodamine B stains cellular protein and so reports cell mass.

In assay [3] the test system is MCF7. Put plainly: Growth inhibition of human MCF7 cells at 10 uM after 48 hrs by SRB assay relative to control. The class given is functional. The following applies: MCF7, 48 h, read-out: GI. The essentials:
as §1

Assay [4] can be described thus: Selectivity index, ratio of IC50 for human FR2 cells to IC50 for human MCF7 cells. The class given is functional. The essentials: (§2)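 Selectivity index is the IC50 in normal breast epithelial fR2 cells divided by the IC50 in each cancer line. All IC50 values come from the SRB assay.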
Assay [5] deals with MIA PaCa-2. Put plainly: Cytotoxicity against human MIAPaCa2 cells assessed as reduction in cell viability after 48 hrs by SRB assay. The following applies: MIA PaCa-2, 48 h. The class given is functional, cell-based. The essentials:
(§3)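 SRB assay. Compounds active at 10 µM in the primary screen were retested at 1, 2.5 and 5 µM, and IC50 was calculated from these concentrations. The normal breast epithelial line fR2 was tested alongside the cancer lines.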

Assay [6] concerns MCF7. Put plainly: Cytotoxicity against human MCF7 cells assessed as reduction in cell viability after 48 hrs by SRB assay. The class given is functional, cell-based. The following applies: MCF7, 48 h. The essentials:
as §3

Assay [7] relates to HCT-116. As to the kind of experiment: Growth inhibition of human HCT116 cells at 10 uM after 48 hrs by SRB assay relative to control. The following applies: HCT-116, 48 h, read-out: GI. The class given is functional. The essentials:
as §1

Assay [8] is described as follows: Cytotoxicity against human FR2 cells assessed as reduction in cell viability after 48 hrs by SRB assay. The class given is cell-based. The following applies: FR2, 48 h. The essentials:
as §3

Assay [9] concerns PC-3. Put plainly: Cytotoxicity against human PC3 cells assessed as reduction in cell viability after 48 hrs by SRB assay. The class given is functional, cell-based. The following applies: PC-3, 48 h. The essentials:
as §3

For assay [10], the system named is HCT-116. Put plainly: Cytotoxicity against human HCT116 cells assessed as reduction in cell viability after 48 hrs by SRB assay. The class given is functional, cell-based. The following applies: HCT-116, 48 h. Summed up:
as §3

Assay [11] can be described thus: Selectivity index, ratio of IC50 for human FR2 cells to IC50 for human HCT116 cells. The class given is functional. Summed up:
as §2

A short description of assay [12]: Selectivity index, ratio of IC50 for human FR2 cells to IC50 for human PC3 cells. The class given is functional. Summed up:
as §2

The nature of assay [13]: Selectivity index, ratio of IC50 for human FR2 cells to IC50 for human A549 cells. Type of assay: functional. The essentials:
as §2

The test system of assay [14] is A549. Put plainly: Cytotoxicity against human A549 cells assessed as reduction in cell viability after 48 hrs by SRB assay. The following applies: A549, 48 h. Type of assay: functional, cell-based. Summed up:
as §3

Assay [15] has as its system A549. Put plainly: Growth inhibition of human A549 cells at 10 uM after 48 hrs by SRB assay relative to control. The class given is functional. The following applies: A549, 48 h, read-out: GI. The essentials: as §1

In the case of `C=C(C)[C@@H]1CC[C@]2(C(=O)O)CC[C@]3(C)[C@H](CC[C@@H]4[C@@]5(C)C/C(=C\c6cccc([N+](=O)[O-])c6)C(=O)C(C)(C)[C@@H]5CC[C@]43C)[C@@H]12`, the inhibition of growth at 10 µM was found to be 41% in [1]; 31% in assay [2]; 70% in assay [3]; 69% in assay [7]; 75% in assay [15]. For the same compound, the “Ratio IC50” value in assay [4] stood at 1.715; in assay [11], 1.602; in [12] it was 3.009; in assay [13], 2.591. Further, the IC50 in assay [5] is more than 10 µM; in assay [6], 7.1 µM; in [8], 12.2 µM; in [9] it was more than 10 µM; in assay [10] it was 7.6 µM; in assay [14], 4.7 µM.

Consider `C=C(C)[C@@H]1CC[C@]2(C(=O)O)CC[C@]3(C)[C@H](CC[C@@H]4[C@@]5(C)C/C(=C\c6ccsc6)[C@H](O)C(C)(C)[C@@H]5CC[C@]43C)[C@@H]12`, for which the inhibition of growth at 10 µM in [1] turned out to be 35%; in assay [2] it was 70%; in assay [3] it was 79%; in [7], 62%; in assay [15] it was 72%. The “Ratio IC50” value in assay [4] turned out to be 6.461. Further, the IC50 is more than 10 µM in assay [5]; 1.71 µM in assay [6]; 11.1 µM in assay [8]; more than 10 µM in assay [9]; more than 10 µM in assay [10]; more than 10 µM in [14].

As to `C=C(C)[C@@H]1CC[C@]2(C(=O)O)CC[C@]3(C)[C@H](CC[C@@H]4[C@@]5(C)CC[C@H](O)C(C)(C)[C@@H]5CC[C@]43C)[C@@H]12` [BETULINIC ACID], the inhibition of growth at 10 µM in [1] worked out at 49%; in assay [2] it was 26%; in assay [3], 28%; in [7], 42%; in [15], 40%. In addition, the 50% inhibitory concentration (IC50) in assay [5] is more than 10 µM; in assay [6], more than 10 µM; in assay [8] it was 30.1 µM; in assay [9], more than 10 µM; in assay [10], more than 10 µM; in assay [14], more than 10 µM.

In the case of `C=C(C)[C@@H]1CC[C@]2(C(=O)O)CC[C@]3(C)[C@H](CC[C@@H]4[C@@]5(C)C/C(=C\c6cc(Br)ccc6OC)[C@H](O)C(C)(C)[C@@H]5CC[C@]43C)[C@@H]12`, the inhibition of growth at 10 µM in [1] was 7%; in assay [2], 16%; in assay [3], 67%; in [7], 54%; in [15], 65%. The “Ratio IC50” value in assay [4] came out at 2.025; in [11] it was 1.93; in [13], 3.76. The half-inhibitory concentration (IC50) was more than 10 µM in [5]; 5.2 µM in [6]; 10.5 µM in [8]; more than 10 µM in assay [9]; 5.44 µM in assay [10]; 2.8 µM in [14].

Take `C=C(C)[C@@H]1CC[C@]2(C(=O)O)CC[C@]3(C)[C@H](CC[C@@H]4[C@@]5(C)C/C(=C\c6c(Cl)cccc6Cl)C(=O)C(C)(C)[C@@H]5CC[C@]43C)[C@@H]12`: the inhibition of growth at 10 µM in assay [1] is 25%; in [2] it was 15%; in [3] it was 54%; in assay [7] it was 33%; in assay [15] it was 62%. Moreover, the concentration for half-maximal inhibition (IC50) in [5] was more than 10 µM; in assay [6] it was 9.07 µM; in [8] it was 18.2 µM; in assay [9], more than 10 µM; in assay [10], more than 10 µM; in [14], 7.7 µM. Moreover, the figures for the “Ratio IC50” value in assay [11] and in assay [13] were less than 2.003 and 2.359, respectively.

As to `C=C(C)[C@@H]1CC[C@]2(C(=O)O)CC[C@]3(C)[C@H](CC[C@@H]4[C@@]5(C)CCC(=O)C(C)(C)[C@@H]5CC[C@]43C)[C@@H]12` [BETUNOLIC ACID], the inhibition of growth at 10 µM in [1] was determined as 43%; in assay [2], 36%; in assay [3], 43%; in assay [7] it was 49%; in [15], 62%. The IC50 in assay [5] was more than 10 µM; in [6], more than 10 µM; in [8] it was 16.2 µM; in assay [9] it was more than 10 µM; in assay [10] it was more than 10 µM; in [14] it was 5.7 µM. In addition, the “Ratio IC50” value in assay [13] is 2.838.

With `C=C(C)[C@@H]1CC[C@]2(C(=O)O)CC[C@]3(C)[C@H](CC[C@@H]4[C@@]5(C)C/C(=C\c6ccc(Br)cc6)[C@H](O)C(C)(C)[C@@H]5CC[C@]43C)[C@@H]12`, the inhibition of growth at 10 µM in assay [1] amounted to 48%; in assay [2], 48%; in assay [3] it was 64%; in assay [7], 66%; in assay [15], 80%. Besides, the “Ratio IC50” value is reported as 4.36 in assay [4], 6.2 in assay [11], 4.3 in assay [12] and 19.63 in [13]. Further, the IC50 was more than 10 µM in assay [5]; 8.1 µM in assay [6]; 35.3 µM in assay [8]; 8.2 µM in assay [9]; 5.7 µM in [10]; 1.8 µM in assay [14].

On to `C=C(C)[C@@H]1CC[C@]2(C(=O)O)CC[C@]3(C)[C@H](CC[C@@H]4[C@@]5(C)C/C(=C\c6cccnc6)[C@H](O)C(C)(C)[C@@H]5CC[C@]43C)[C@@H]12`, for which the inhibition of growth at 10 µM in [1] worked out at 26%; in assay [2], 63%; in assay [3] it was 72%; in [7], 65%; in assay [15] it was 71%. In addition, the “Ratio IC50” value in [4] was determined as 3.18; in assay [11], 2.46; in assay [13], 3.65. The half-inhibitory concentration (IC50) was 5.8 µM in assay [5]; 3.9 µM in assay [6]; 12.4 µM in assay [8]; more than 10 µM in assay [9]; 5.04 µM in assay [10]; 3.4 µM in assay [14].

For `C=C(C)[C@@H]1CC[C@]2(C(=O)O)CC[C@]3(C)[C@H](CC[C@@H]4[C@@]5(C)C/C(=C\c6ccc(Br)o6)[C@H](O)C(C)(C)[C@@H]5CC[C@]43C)[C@@H]12`, the inhibition of growth at 10 µM was determined as 8% in [1]; 34% in assay [2]; 22% in assay [3]; 25% in assay [7]; 0% in [15].

In the case of `C=C(C)[C@@H]1CC[C@]2(C(=O)O)CC[C@]3(C)[C@H](CC[C@@H]4[C@@]5(C)C/C(=C/C=C/c6ccccc6)[C@H](O)C(C)(C)[C@@H]5CC[C@]43C)[C@@H]12`, the inhibition of growth at 10 µM in assay [1] stood at 30%; in assay [2], 49%; in assay [3], 49%; in assay [7], 40%; in [15], 26%.

On to `C=C(C)[C@@H]1CC[C@]2(C(=O)O)CC[C@]3(C)[C@H](CC[C@@H]4[C@@]5(C)C/C(=C\c6c(Cl)cccc6Cl)[C@H](O)C(C)(C)[C@@H]5CC[C@]43C)[C@@H]12`, for which the inhibition of growth at 10 µM amounted to 38% in assay [1]; 38% in assay [2]; 56% in assay [3]; 40% in assay [7]; 40% in [15]. For the same compound, the 50% inhibitory concentration (IC50) is more than 10 µM in assay [5]; more than 10 µM in assay [6]; 13.3 µM in [8]; more than 10 µM in [9]; more than 10 µM in assay [10]; more than 10 µM in assay [14].

`C=C(C)[C@@H]1CC[C@]2(C(=O)O)CC[C@]3(C)[C@H](CC[C@@H]4[C@@]5(C)C/C(=C\c6ccc(F)c(Br)c6)[C@H](O)C(C)(C)[C@@H]5CC[C@]43C)[C@@H]12`: the inhibition of growth at 10 µM was 31% in [1]; 40% in [2]; 72% in assay [3]; 57% in assay [7]; 65% in assay [15]. Also, the “Ratio IC50” value was 4.021 in assay [4], 3.064 in assay [11] and 5.253 in assay [13]. In addition, the IC50 was more than 10 µM in assay [5]; 6.4 µM in assay [6]; 25.7 µM in assay [8]; more than 10 µM in [9]; 8.4 µM in assay [10]; 4.9 µM in assay [14].
